Test results published in ChEMBL document CHEMBL4145471, “New 1,5 and 2,5-disubstituted tetrazoles-dependent activity towards surface barrier of Candida albicans” (Eur J Med Chem, 2018).

What was measured:
[1] = test system: Candida albicans; test: Antifungal activity against Candida albicans ATCC 90028 at 4 ug/ml after 48 hrs relative to control; assay type: functional
Outline: (§1)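 Planktonic broth microdilution per M27-A3 in MOPS-buffered RPMI 1640 (pH 7.0), final inoculum 1.8×10^3 cells/mL, compounds 0.0313–16 µg/mL from 1600 µg/mL stocks in ethanol or DMSO. Incubated at 35°C without agitation; OD405 read at 18 and 48 h. % inhibition was derived from test, sterility (no inoculum) and solvent growth-control wells. Amphotericin B at 0.5 µg/mL served as the 100% control.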

[2] = test system: Candida albicans; test: Antifungal activity against Candida albicans ATCC 90028 at 0.5 ug/ml after 18 hrs relative to control; assay type: functional; outline: as §1
[3] = test system: Candida albicans; test: Antifungal activity against Candida albicans ATCC 90028 at 0.5 ug/ml after 48 hrs relative to control; assay type: functional; outline: as §1
[4] = test system: Candida albicans; test: Antifungal activity against Candida albicans ATCC 90028 at 0.0625 ug/ml after 18 hrs relative to control; assay type: functional
[5] = test system: Candida albicans; test: Synergistic antifungal activity against Candida albicans ATCC 90028 at 40 ug/ml after 48 hrs in presence of 5 ug/ml fluconazol by checkerboard assay relative to control; assay type: functional
Outline: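 Checkerboard in C. albicans ATCC 90028, inoculum prepared per CLSI M27-A3 in RPMI. Fluconazole serially diluted 80-1.25 µg/mL across the plate against the partner compound at 80-1.25 µg/mL final. Incubated 48 h at 35°C. Metabolic activity read by XTT reduction at 475 nm (660 nm reference), given as % of the untreated growth control.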

[6] = test system: Candida albicans; test: Synergistic antifungal activity against Candida albicans ATCC 90028 at 40 ug/ml after 48 hrs in presence of 2.5 ug/ml fluconazol by checkerboard assay relative to control; assay type: functional
Outline: (§2)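 Checkerboard microdilution (M27-A3) on C. albicans ATCC 90028 in RPMI 1640: fluconazole (80-1.25 µg/mL) crossed with tetrazole (80-1.25 µg/mL final), incubated at 35°C for 48 h. Growth by OD405 at 18 and 48 h, endpoint taken as 100% inhibition. FIC index = sum of the two agents' FICs; <1 synergism, >1 antagonism.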

[7] = test system: Candida albicans; test: Synergistic antifungal activity against Candida albicans ATCC 90028 at 2.5 ug/ml after 48 hrs in presence of 80 ug/ml fluconazol by checkerboard assay relative to control; assay type: functional; outline: as §2
[8] = test system: Candida albicans; test: Synergistic antifungal activity against Candida albicans ATCC 90028 at 2.5 ug/ml after 48 hrs in presence of 10 ug/ml fluconazol by checkerboard assay relative to control; assay type: functional; outline: as §2
[9] = test system: Candida albicans; test: Synergistic antifungal activity against Candida albicans ATCC 90028 at 2.5 ug/ml after 48 hrs in presence of 2.5 ug/ml fluconazol by checkerboard assay relative to control; assay type: functional; settings: ATCC 90028, 48 h, read-out: GI; outline: as §2
[10] = test system: Candida albicans; test: Synergistic antifungal activity against Candida albicans ATCC 90028 at 1.25 ug/ml after 48 hrs in presence of 80 ug/ml fluconazol by checkerboard assay relative to control; assay type: functional
Outline: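 Checkerboard per M27-A3 against ATCC 90028: fluconazole at 80–1.25 µg/mL horizontally and partner compound at 80–1.25 µg/mL vertically, 100 µL yeast inoculum per well, 35°C for 48 h. After 48 h, metabolic activity was measured by XTT reduction at 475 nm (660 nm reference) relative to untreated growth control. FIC index is the sum of the FICs; <1 was defined as synergism and >1 as antagonism.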

[11] = test system: Candida albicans; test: Antifungal activity against Candida albicans ATCC 90028 assessed as inhibition of metabolic activity at 10 ug/ml after 48 hrs in presence of 1.25 ug/ml fluconazol by XTT assay relative to control; assay type: functional; settings: values are per cent of control
Outline: (§3)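 Checkerboard against strain ATCC 90028, inoculum per M27-A3: fluconazole 80-1.25 µg/mL on one axis, tetrazole 80-1.25 µg/mL on the other. Plates at 35°C for 48 h, then XTT metabolic reduction read at 475 nm (660 nm reference). Activity is the drop in mean absorbance against untreated growth control. FICs and their summed FIC index are taken at 50% reduction in metabolic activity.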

[12] = test system: Candida albicans; test: Antifungal activity against Candida albicans ATCC 90028 assessed as inhibition of metabolic activity at 5 ug/ml after 48 hrs in presence of 10 ug/ml fluconazol by XTT assay relative to control; assay type: functional; settings: values are per cent of control; outline: as §3
[13] = test system: Candida albicans; test: Antifungal activity against Candida albicans ATCC 90028 assessed as inhibition of metabolic activity at 5 ug/ml after 48 hrs in presence of 1.25 ug/ml fluconazol by XTT assay relative to control; assay type: functional; settings: values are per cent of control; outline: as §3
[14] = test system: Candida albicans; test: Antifungal activity against Candida albicans ATCC 90028 assessed as inhibition of metabolic activity at 2.5 ug/ml after 48 hrs in presence of 40 ug/ml fluconazol by XTT assay relative to control; assay type: functional; settings: values are per cent of control
Outline: (§4)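 C. albicans ATCC 90028 in checkerboard: fluconazole serial dilutions (80-1.25 µg/mL) crossed with tetrazole (80-1.25 µg/mL final), M27-A3 inoculum in RPMI 1640, 35°C for 48 h. Metabolic activity measured by XTT reduction, read at 475 nm (660 nm reference). Activity expressed relative to untreated growth control absorbance.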

[15] = test system: Candida albicans; test: Antifungal activity against Candida albicans ATCC 90028 assessed as inhibition of metabolic activity at 1.25 ug/ml after 48 hrs in presence of 5 ug/ml fluconazol by XTT assay relative to control; assay type: functional; settings: values are per cent of control; outline: as §3
[16] = test system: Candida albicans; test: Antifungal activity against Candida albicans ATCC 90028 assessed as inhibition of metabolic activity at 1.25 ug/ml after 48 hrs in presence of 2.5 ug/ml fluconazol by XTT assay relative to control; assay type: functional; settings: values are per cent of control; outline: as §4
[17] = test system: Candida albicans; test: Antifungal activity against Candida albicans ATCC 90028 assessed as FIC at 80 ug/ml in presence of fluconazol after 48 hrs by checkerboard-based XTT assay; assay type: functional; outline: as §3
[18] = test system: Candida albicans; test: Antifungal activity against Candida albicans ATCC 90028 assessed as metabolic activity at 40 ug/ml after 48 hrs in presence of 10 ug/ml fluconazol by XTT assay relative to control
[19] = test system: Candida albicans; test: Antifungal activity against Candida albicans ATCC 90028 assessed as metabolic activity at 10 ug/ml after 48 hrs in presence of 80 ug/ml fluconazol by XTT assay relative to control
[20] = test system: Candida albicans; test: Antifungal activity against Candida albicans ATCC 90028 assessed as metabolic activity at 80 ug/ml after 48 hrs in presence of 2.5 ug/ml fluconazol by XTT assay relative to control
[21] = test system: Candida albicans; test: Antifungal activity against Candida albicans ATCC 90028 assessed as metabolic activity at 1.25 ug/ml after 48 hrs in presence of 1.25 ug/ml fluconazol by XTT assay relative to control; settings: ATCC 90028, 48 h

SMILES	Activity [1]	Activity [2]	Activity [3]	Activity [4]	growth inhibition (GI) [5]	growth inhibition (GI) [6]	growth inhibition (GI) [7]	growth inhibition (GI) [8]	inhibition of growth at 2.5 µg/mL [9]	growth inhibition (GI) [10]	residual activity [11]	residual activity [12]	residual activity [13]	residual activity [14]	residual activity [15]	residual activity [16]	FIC [17]	Metabolic activity [18]	Metabolic activity [19]	Metabolic activity [20]	other results
CCOC(=O)CCn1nnc(-c2ccccc2)n1	99.68%	98.97%	99.31%	99.57%	98.93%	99.74%	99.54%	99.49%	99.8%	99.51%	90.58%	69.35%	88.02%	92.82%	100%	75.73%	>5	56.45%	77.26%	64.31%	metabolic activity at 1.25 µg/mL [21]: 87%
ClCCCn1nnnc1-c1ccccc1Cl	99.41%	98.4%	99.22%	99.9%	98.95%	99.14%	99.49%	99.75%	99.4%	99.49%	73.65%	66.6%	79.99%	97.62%	100%	71.55%	>5	70.86%	80.34%	59.43%	metabolic activity at 1.25 µg/mL [21]: 86.4%
Cc1ccc(-c2nnn(CCCN3CCOCC3)n2)cc1	99.45%	98.99%	99.18%	99.5%	98.83%	99.77%	99.19%	99.09%	98.5%	99.54%	100%	81.48%	100%	100%	100%	100%	>1.25	28.26%	89.3%	78.22%	metabolic activity at 1.25 µg/mL [21]: 74.3%
